Assay outcomes deposited in PubChem BioAssay by The Scripps Research Institute Molecular Screening Center.
Sampled rows, rich in hits. Any-hit rate of the full collection: about 1.6%.
UHRF1 binding = UHRF1 methyl-DNA binding inhibition; inhibition, % at 4.4 µM; AID 687016; 0.75% of 370,000 active; Q96T88; UHRF1 binding to methylated oligo, TR-FRET; in the data active = inhibition above about 21%;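 also: UHRF1 SRA domain binding a hemimethylated CpG hairpin DNA probe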
MBD2 inh = blocks human MBD2 binding to methylated DNA. Q9UBB5. 0.31% of 370,000 active. inhibition, % at 4.4 µM. TR-FRET, MBD2 binding to methylated oligonucleotide; in the data active = inhibition above about 13%
Target sequence (Q9UBB5 whole entry, looked up): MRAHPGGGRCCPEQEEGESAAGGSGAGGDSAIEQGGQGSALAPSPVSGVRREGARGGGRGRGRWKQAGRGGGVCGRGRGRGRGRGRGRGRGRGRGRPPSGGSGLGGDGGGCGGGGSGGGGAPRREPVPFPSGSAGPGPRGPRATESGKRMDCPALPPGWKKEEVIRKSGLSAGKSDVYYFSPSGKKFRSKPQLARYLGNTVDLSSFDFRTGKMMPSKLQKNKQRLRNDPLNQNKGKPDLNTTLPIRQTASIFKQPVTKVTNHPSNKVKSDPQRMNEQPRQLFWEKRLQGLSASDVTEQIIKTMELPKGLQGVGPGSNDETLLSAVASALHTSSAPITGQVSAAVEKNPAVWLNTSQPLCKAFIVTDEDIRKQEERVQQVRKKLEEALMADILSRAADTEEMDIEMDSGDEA
TDP2 absorb = blocks human TDP2 phosphodiesterase activity; recombinant TDP2, T5PNP hydrolysis, p-nitrophenol absorbance 415 nm; AID 720702; inhibition, % at 12.8 µM; 0.34% of 370,000 active; O95551;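 active = inhibition above the mean of all tested compounds plus 3 SD, set per campaign, cut at about 25% in these data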
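Test system: human TDP2 enzyme; Input: 120 nM TDP2 per well; Buffer or medium: Mg2+-containing Tris-HCl buffer, pH 7.5; Reagent: 5 mM T5PNP; Dosing: 12.8 µM single point, 1% DMSO; Incubation: reaction 2 h, 37 °C; Detection: p-Nitrophenol epi absorbance; Read-out: % inhibition relative to enzyme-containing and enzyme-free wells; Replicates: single well per compound.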
LEDGF integ inh = blocks HIV-1 LEDGF/p75-dependent DNA integration | AID 743269 | TR-FRET IN-LEDGF/p75 DNA integration, Eu/Cy5 | 0.64% of 370,000 active | inhibition, % at 3.7 µM;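 active = inhibition above the screen-wide mean plus 3 SD, cut at about 13% in these data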;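 also: signal is the Cy5 over europium emission ratio at 671 and 618 nm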
IN multimer up = activates HIV-1 integrase multimerization in LEDGF counter-screen; activation, % at 7.7 µM; AID 1053131; 17% of 2,000 active; shares compounds with LEDGF integ inh; TR-FRET HIV-1 integrase multimerization, biochemical; in the data active = activation above about 8.9%
TR-FRET interf = TR-FRET optical interference, LEDGF/p75 integration counter-screen | shares compounds with LEDGF integ inh | 2,000 tested, under 10 active | inhibition, % at 7.7 µM | AID 1053135 | TR-FRET optical interference counterscreen, HIV-1 IN multimerization;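 active = inhibition above the mean over all tested compounds plus 3 SD, which no compound reached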
IN-LEDGF confirm = confirmation of HIV-1 LEDGF/p75-dependent integration inhibitors | shares compounds with LEDGF integ inh | TR-FRET LEDGF/p75-dependent HIV-1 integration, biochemical | inhibition, % at 3.7 µM | 36% of 2,000 active | AID 1053136; in the data active = inhibition above about 14%
A number is an active result; – = inactive; · = no result shown.

SMILES	UHRF1 binding	MBD2 inh	TDP2 absorb	LEDGF integ inh	IN multimer up	TR-FRET interf	IN-LEDGF confirm
CC(C)(C)OC(=O)N/N=C/c1cccn1-c1ccc([N+](=O)[O-])cc1	–	–	–	14.0	–	–	–
COc1ccc(-c2csc(NC(=O)c3cccs3)c2C(=O)O)cc1OC	–	–	–	18	–	–	–
Cc1noc(/C=C/N(C)C)c1S(=O)(=O)N1CCC(C(=O)O)CC1	–	–	–	17	–	–	–
Cc1ccc(NC(=O)c2ccc(CSc3ccccn3)cc2)c(O)c1	–	–	–	82.4	–	–	–
N=C1S/C(=C\c2ccco2)C(=O)N1c1ccc2c(c1)OCO2	–	–	–	15	–	–	18
O=C(NCC(=O)N1CC=C(c2ccccc2)CC1)c1ccccc1Br	–	–	–	–	·	·	·
CN(C)CCN1CCN(C2CN(Cc3cn(Cc4cccc(C(F)(F)F)c4)nn3)S(=O)(=O)C2)CC1 (stereo not given)	–	–	–	–	·	·	·
COC(=O)[C@@]12C[C@@H](CC(=O)N3CCCCC3)C(=O)N(Cc3cccc4ccccc34)C1=CCC(C)(C)C2	–	–	–	–	·	·	·
O=C(Nc1ccc(Cc2ccncc2)cc1)c1ccc(Cl)c([N+](=O)[O-])c1	–	–	–	–	·	·	·
CCOc1ccccc1OCC(=O)NNC(=O)Cn1cnc2c1c(=O)n(C)c(=O)n2C	–	–	–	14.5	–	–	–
COc1ccc(S(=O)(=O)NCCc2ccc(F)cc2)cc1	–	–	–	–	·	·	·
CCOC(=O)c1ccc(N2C(=O)c3n[nH]c(-c4ccco4)c3C2c2cccc([N+](=O)[O-])c2)cc1 (stereo not given)	–	–	–	15.9	–	–	–
O=c1nc2ccccc2c2n1CC(CN1CCN(c3ccc(F)cc3)CC1)N2 (stereo not given)	–	–	–	–	·	·	·
COc1ccccc1Nc1nc(N)nc(CN2CCC(Cc3ccccc3)CC2)n1	–	–	–	14.8	–	–	–
NC(=O)CSc1nc2scc(-c3ccco3)c2c(=O)n1-c1ccccc1	–	–	–	17.5	–	–	–
O=c1cc(-c2ccc(O)cc2)oc2c(O)c(O)c(O)c(O)c12	–	–	–	41	19	–	92
CC(NC(=O)COC(=O)CSc1ccc(F)cc1)c1ccc(F)cc1 (stereo not given)	–	–	–	–	·	·	·
COc1ccc(N2C(=O)C(CC(=O)Nc3ccc(Cl)cc3)N(NC(=O)c3cccc(F)c3)C2=S)cc1 (stereo not given)	–	–	–	–	·	·	·
CC(C)(C)OC(=O)N1CCC(C(=O)N[C@@H](Cc2ccccc2)C(=O)O)(c2ccccc2)CC1	–	–	–	18.1	–	–	14.9
Cc1nn(CCCC(=O)Nc2sc3c(c2C#N)CCC3)c(C)c1[N+](=O)[O-]	–	–	–	18.3	–	–	–
Cc1ccc(CC(=O)NCC(C)C)cc1	–	–	–	–	·	·	·
COc1ccc(Nc2nc(-c3ccc(OC)cc3)c(CCC(=O)O)s2)cc1	–	–	–	–	·	·	·
COC(=O)[C@H]1[C@@H](O)[C@@]2(O)c3c(OC)cc(OC)cc3O[C@@]2(c2ccc(OC)cc2)[C@@H]1c1ccc(F)cc1	–	–	–	15	–	–	–
Clc1cccc(Oc2cnns2)c1Cl	–	–	–	16.9	–	–	–
COC(=O)C1=C(N)N(c2ccccc2C(F)(F)F)C2=C(C(=O)CCC2)C1c1ccc2c(c1)OCO2 (stereo not given)	–	–	–	33	–	–	–
SMILES	UHRF1 binding	MBD2 inh	TDP2 absorb	LEDGF integ inh	IN multimer up	TR-FRET interf	IN-LEDGF confirm
COc1ccc(-c2csc(NC(=O)c3ccccc3OC)c2C(=O)O)cc1OC	–	–	–	–	·	·	·
Oc1ccc(-c2cn3c(n2)SCC3)cc1	–	–	–	–	·	·	·
CC(C)[C@H](NC(=O)C1(c2ccccc2)CCN(C(=O)OC(C)(C)C)CC1)C(=O)O	–	–	–	–	·	·	·
Cc1ccc(NC2c3ncccc3C(=O)N2Cc2ccco2)c(C)c1 (stereo not given)	–	–	–	20.4	–	–	–
CC(=O)C1=C(O)C(=O)N(c2ccc(S(N)(=O)=O)cc2)C1c1ccc([N+](=O)[O-])cc1 (stereo not given)	–	–	–	–	·	·	·
COc1cccc(C2/C(=C(\O)c3ccc4c(c3)OCCO4)C(=O)C(=O)N2c2nnc(C)s2)c1 (stereo not given)	–	–	–	–	·	·	·
COc1ccc(OC)c(NC2c3ncccc3C(=O)N2Cc2ccco2)c1 (stereo not given)	–	–	–	–	·	·	·
Cc1cc(C)c(NC(=O)COC(=O)c2cccc3c2C(=O)c2ccccc2C3=O)c(C)c1	–	–	–	–	·	·	·
COc1ccc(S(=O)(=O)N2CCOCC2)cc1NC(=O)CSc1n[nH]c(=O)n1C1CC1	–	–	–	70.6	–	–	–
O=C(Cc1nnc(NC(=O)c2ccccc2)s1)N/N=C\c1ccc(O)c(O)c1	–	–	–	16.4	34.6	–	49.9
Clc1cccc(OCCn2cncn2)c1Cl	–	–	–	–	·	·	·
CCN(CC)c1ccc(NC(=O)C2CC(=O)N(Cc3ccccc3)C2)cc1 (stereo not given)	–	–	–	–	·	·	·
CCN(CC(=O)Nc1cccc(OC)c1)CC(=O)Nc1cccc2ccccc12	–	–	–	–	·	·	·
CN(C)c1ccc(N/C=C/C(=O)c2ccccc2)cc1	–	–	–	14.8	–	–	–
COCCCNC(=S)NC1CC2CCC(C1)N2Cc1ccccc1 (stereo not given)	–	–	–	–	·	·	·
CC1(C)CC(=O)C2=C(C1)Oc1ncn(CCCn3ccnc3)c(=N)c1C2c1ccccc1 (stereo not given)	–	–	–	88.4	–	–	–
O=C(Nc1nc(Cc2ccccc2)c(-c2ccccc2)n1Cc1ccccc1)c1ccccc1	–	–	–	–	·	·	·
CNC(=S)Nc1ccc(N2CCCC2)c(S(=O)(=O)Nc2ccc(OC)cc2)c1	–	–	–	–	·	·	·
C=CCn1c(C)cc(-c2csc(NC(=O)C3=COCCO3)n2)c1C	–	–	–	51	–	–	–
Cc1ccc(S(=O)(=O)Nc2cc(C(=O)N3CCOCC3)ccc2N2CCCCC2)cc1	–	–	–	25	–	–	–
CC(=O)CC[C@H]1CC[C@]2(CCCN(S(=O)(=O)C3CCCCC3)C2)O1	–	–	–	–	·	·	·
Cc1ccc(-n2c(-c3ccccc3)cc(/C=N/NC(=O)CC#N)c2-c2ccccc2)cc1	–	–	–	–	·	·	·
